KCNQ1 inh: human KCNQ1 channel inhibition; P51787; CHO-K1 KCNQ1, FluxOR thallium flux fluorescence; hits give high values; B-score at 10 µM; 310,000 tested, 1.3% active;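 active means compounds whose thallium flux B-score, printed positive for inhibition, exceeds three library SD while starting fluorescence stays within three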;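 further: channel opened by potassium depolarization with thallium stimulus after 20 min compound exposure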
KCNK3 block: human KCNK3 channel inhibition, primary screen. O14649. CHO-KCNK3 thallium flux, FluxOR fluorescence; hits give low values. B-score at 10 µM. 340,000 tested, 0.84% active;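 active means B-score under library mean minus 4 SD, starting fluorescence ratio at most library mean plus 5 SD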;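 further: more negative B-score means stronger inhibition of thallium flux through KCNK3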
Kir21 block: blocks the mouse Kir2.1 inward-rectifier potassium channel; B-score at 10 µM; HEK293-Kir2.1, FluxOR thallium flux fluorescence; hits give low values; 310,000 tested, 0.85% active; P35561;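 active means fluorescence ratio B-score at or below minus 3 SD of library scores, with starting-brightness B-score within 2 SD, cut at about -4.2 in these data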;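 further: channel flux triggered by added potassium and thallium sulfate stimulus; B-score of peak minus minimum fluorescence over baseline after thallium stimulus; more negative B-score means stronger Kir2.1 block with less thallium influx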
KCNQ1 act: human KCNQ1 channel potentiation or activation; P51787; CHO-K1 KCNQ1, thallium flux FluxOR fluorescence; hits give high values; B-score at 10 µM; 310,000 tested, 0.35% active;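 active means fluorescence ratio B-score, a plate-corrected score, at least three library SD, with initial intensity B-score within 5 SD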
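assay system = KCNQ1-transfected CHO-K1 cells | medium = assay buffer with matched DMSO | probe or stimulus = depolarizing K+/Tl+ stimulus, K2SO4 and Tl2SO4 each 12.5 mM in 5x stock | dosing = single dose | incubation = dye 90 min, compound 20 min, room temperature | detection = kinetic FluxOR fluorescence, 10 s baseline plus 110 s post-stimulus | evaluation = ratio B score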
KCNK9 inh: inhibitors of human KCNK9 two-pore domain potassium channel | Q9NPC2 | HEK293 KCNK9, FluxOR thallium flux fluorescence; hits give low values | B-score at 10 µM | 310,000 tested, 1.2% active;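 active means ratio B-score over 3 SD below the library mean, with starting fluorescence within 5 SD of its mean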;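 further: negative B-score means less thallium flux so channel inhibition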
Target sequence (Q9NPC2 whole entry, looked up, the tested form may be a part): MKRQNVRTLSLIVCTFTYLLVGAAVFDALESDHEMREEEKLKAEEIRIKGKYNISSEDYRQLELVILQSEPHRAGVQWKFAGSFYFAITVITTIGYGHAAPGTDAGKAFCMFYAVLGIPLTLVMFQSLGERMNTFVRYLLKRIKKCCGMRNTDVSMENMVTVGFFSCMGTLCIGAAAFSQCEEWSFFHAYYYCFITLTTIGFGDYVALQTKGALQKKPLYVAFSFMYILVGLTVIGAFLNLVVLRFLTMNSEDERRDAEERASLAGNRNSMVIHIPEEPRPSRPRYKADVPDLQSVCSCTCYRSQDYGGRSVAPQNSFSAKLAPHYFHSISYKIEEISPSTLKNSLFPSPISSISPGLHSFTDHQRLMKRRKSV
hERG rescue: compounds protecting human hERG from proarrhythmic drug block | Q12809 | activation (rescue from dofetilide block), less the hit threshold, % at 10 µM | 310,000 tested, 0.51% active | CHO-hERG, FluxOR thallium flux, dofetilide IC70 present;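 active means activation above the mean of controls blocked by dofetilide plus 5 SD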;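 further: thallium influx through hERG after potassium depolarization seen as dye fluorescence rise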
Large screens that a line does not name were inactive. A selection: hits, their analogues and other compounds. The true share with any hit is near 3.7%.

COc1ccc(N2CCN(C(=O)c3cccc(S(=O)(=O)N4CCc5ccccc54)c3)CC2)cc1	none (no result: KCNQ1 inh, Kir21 block, KCNQ1 act, KCNK9 inh, hERG rescue)
CCOc1ccc(S(=O)(=O)N2CCOCC2)cc1NC(=O)CSCc1c(C)noc1C	none
Fc1cccc2sc(Nc3nc4c(F)cccc4s3)nc12	hERG rescue 13
Cc1ccc(S(=O)(=O)N2CCCCC2)cc1NC(=O)c1cc(F)c(F)c(F)c1F	none (no result: KCNQ1 inh, Kir21 block, KCNQ1 act, KCNK9 inh, hERG rescue)
Cc1ccc(C)c(NC(=S)N2CCN(c3cccc(C(F)(F)F)c3)CC2)c1	none
O=C(Oc1ccc(Br)cc1C(=S)N1CCOCC1)c1ccc([N+](=O)[O-])cc1[N+](=O)[O-]	none
N#C/C(=C\c1cn[nH]c1-c1ccc(Cl)cc1)C(=O)NC1CC1	none
COC(c1ccccc1)c1c(-c2ccccc2)nn(C)c1Cl (stereo unspecified)	Kir21 block -4.8
COc1ccccc1Nc1nc(-c2cccc([N+](=O)[O-])c2)cs1	none
COc1ccccc1NC(=O)C(C)OC(=O)CCC1CCCCC1 (stereo unspecified)	KCNK3 block -8.87
COc1ccc(Cl)cc1NC(=S)NCCC(c1ccccc1)c1ccccc1	KCNK9 inh -8.07
COc1ccc(/C=N/NC(=O)C(=O)/C=C2\NC3(CCCC3)Cc3ccccc32)cc1	KCNK9 inh -6.6
CC1CCN(C(=O)COC(=O)C2CCN(S(=O)(=O)c3c(Cl)cccc3Cl)CC2)CC1	none (no result: KCNQ1 inh, Kir21 block, KCNQ1 act, KCNK9 inh, hERG rescue)
NCC12CC3CC(C1)CC(c1ccc(Cl)cc1)(C3)C2	Kir21 block -10.2, KCNK9 inh -7.2
CCOC(=O)c1cccc(NC(=O)COc2nsnc2N2CCOCC2)c1	none
CCOC(=O)CSC1=C(C#N)C(c2ccc(C)o2)CC(=O)N1 (stereo unspecified)	Kir21 block -4.4
COc1ccc2[nH]c(C(=O)N/N=C/c3ccccc3OC)cc2c1	none
CCOc1ncccc1C(=O)OCC(=O)NC1CCCCC1	none (no result: KCNQ1 inh, Kir21 block, KCNQ1 act, KCNK9 inh, hERG rescue)
CCNc1nc(NCC)n2c(SCC(=O)Nc3ccccc3)nnc2n1	hERG rescue 6.5
CCCC1CCC(c2ccc(OCC)cc2)=CC1=O (stereo unspecified)	none
CC(=O)NC(CC(=O)N(Cc1ccccc1)c1cccc(C)c1)c1ccccc1 (stereo unspecified)	none
Cc1nc2ccccc2c2oc(C(=O)NCC3COc4ccccc4O3)cc12 (stereo unspecified)	KCNK3 block -10
O=S(=O)(N1CCOCC1)n1nnc2ccccc21	none
COc1ccccc1-c1cnnc(N/N=C/c2ccc(-c3cccc(Br)c3)o2)n1	KCNK9 inh -6.82
O=C(COC(=O)C1CC(=O)N(Cc2ccco2)C1)Nc1ccccc1[N+](=O)[O-] (stereo unspecified)	none (no result: KCNQ1 inh, Kir21 block, KCNQ1 act, KCNK9 inh, hERG rescue)
O=C(CCc1nc(-c2ccccc2Cl)no1)NC1CCCCC1	none
O=C(COc1ccccc1)N[C@@H]1c2ccccc2CC[C@H]1OCc1ccccc1	none (no result: KCNQ1 inh, Kir21 block, KCNQ1 act, KCNK9 inh, hERG rescue)
N#CCc1ccc(NS(=O)(=O)c2ccc(C3CCCCC3)cc2)cc1	KCNK9 inh -6.9
O=C(NCc1ccc(F)cc1)C(=O)Nc1nc(C23CC4CC(CC(C4)C2)C3)cs1	hERG rescue 4.9
COc1ccc(/C=N/NC(=O)CC#N)cc1Oc1nc(Cl)ncc1F	none
CC(C)(/C=N/NC(=O)CSCc1ccc(Cl)cc1)CCC#N	hERG rescue 5.1
Cc1ccccc1CS(=O)(=O)CC(O)CN1CCCC1=O (stereo unspecified)	none
COC(=O)C1=C(Cn2cnc3ccccc32)NC(=O)NC1c1cc(C)ccc1C (stereo unspecified)	none
CC1(c2ccc3c(c2)OCCO3)NC(=O)N(CC(=O)Nc2c(F)cccc2F)C1=O (stereo unspecified)	none (no result: KCNQ1 inh, Kir21 block, KCNQ1 act, KCNK9 inh, hERG rescue)
O=C1CCCN1CCCNS(=O)(=O)c1cccc(F)c1	hERG rescue 4.9
Cc1cnc(C(=O)OCC(=O)N2CCN(S(=O)(=O)c3ccc(Cl)cc3)CC2)cn1	none
CC(=O)c1ccc(NC(=O)CN2CCCC2)cc1	none
CC(=O)C1(C)C(=O)N(c2ccc(F)cc2)C(=O)N1c1ccc(F)cc1 (stereo unspecified)	none (no result: KCNQ1 inh, Kir21 block, KCNQ1 act, KCNK9 inh, hERG rescue)
COCCn1c(=NC(=O)CSC(C)=O)sc2cc(F)ccc21	none
Cc1ccc(C)c2[nH]c(=O)c(CN(Cc3ccc4c(c3)OCO4)Cc3nnnn3Cc3ccco3)cc12	KCNK3 block -9.41, KCNK9 inh -7.06
Cc1cc(C(=O)CSc2nc3ccccc3c(=O)n2C)c(C)n1Cc1ccc2c(c1)OCO2	KCNK9 inh -7.9
CNC(=S)/N=C/NOCc1ccc(Cl)cc1Cl	KCNQ1 inh 8
CCc1ccc(OCC(=O)N/N=C/c2cc([N+](=O)[O-])ccc2N2CCCCCC2)cc1	KCNK9 inh -6.72
COc1ccc(NS(=O)(=O)c2cc3c4c(c2)CCN4C(=O)CC3)cc1OC	none
CN(C)c1ccc(N=Nc2ccccc2C(=O)OCC(=O)Nc2ccccc2C(F)(F)F)cc1	KCNQ1 inh 6
CCOC(=O)c1c(CSc2ccc(C)cc2)n(C)c2cc(Br)c(O)c(CN(C)C)c12	none
N#C/C(=C(/O)CCl)c1nc2c(s1)CCc1ccccc1-2	KCNQ1 inh 6
Cn1c(=S)c2[nH]c(SCCN3CCCC3)nc2n(C)c1=O	KCNK9 inh -6.89
Cc1cc(N)ccc1N1CCCC1	KCNQ1 inh 7
Cc1nc(N2CCN(Cc3ccccc3)CC2)c(C#N)c2c1COC(C)(C)C2	Kir21 block -7.5
Fc1cc(F)c(F)c(SCn2cc(Br)cn2)c1F	none (no result: KCNQ1 inh, Kir21 block, KCNQ1 act, KCNK9 inh, hERG rescue)
COc1ccc(C(C(=O)NC(C)(C)C)N(C(=O)CCC(=O)Nc2cc(C)on2)c2cccc(F)c2)cc1 (stereo unspecified)	KCNQ1 act 24, hERG rescue 7.1
Cc1ccc(NC(=O)COc2ccccc2C(=O)NCc2ccccc2)cc1	none (no result: KCNQ1 inh, Kir21 block, KCNQ1 act, KCNK9 inh, hERG rescue)
COc1cc(=O)[nH]c(SCC(=O)Nc2nc3c(s2)CCCC3)n1	none
CCOC(=O)c1c(CSc2ccccc2)n(C)c2ccc(O)c(CN3CCN(C)CC3)c12	Kir21 block -4.88
Cc1cc(O)c(-c2cc(O)c(C)cc2O)cc1O	Kir21 block -4.8
O=S(=O)(Nc1ccc(S(=O)(=O)Nc2ncccn2)cc1)c1ccc(Cl)cc1	none
COCCC(C(=O)Oc1c(C(C)(C)C)cc(C)cc1C(C)(C)C)c1ccccc1 (stereo unspecified)	none (no result: KCNQ1 inh, Kir21 block, KCNQ1 act, KCNK9 inh, hERG rescue)
CN1CCN(C2=Cc3ccccc3Sc3cc(F)ccc32)CC1	Kir21 block -8.43
Cc1cc(C)c(S(C)(=O)=O)c(S(=O)(=O)c2ccc(Cl)cc2)n1	none
Cn1nc([N+](=O)[O-])c(C(C#N)c2nc3ccccc3n2C)c(Cl)c1=O (stereo unspecified)	KCNQ1 inh 6

Bioassay records: PubChem BioAssay, Johns Hopkins Ion Channel Center
